Experimental data from PubChem BioAssay AID588702 (Broad Institute, 2011).
Activity calls are given as the source filed them.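 The calls were made as follows: active = marked loss of luminescence, read as toxicity to breast epithelial cells carrying a control GFP hairpin; inactive = the rest.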

tested on: not listed separately; test: cytotoxicity in HMLE control cells, dose response, counter-screen for breast cancer stem cell project, cell-based, CellTiter-Glo luminescence, dry powder samples (AID 588702); settings: HMLE_shGFP viability, CellTiter-Glo luminescence, 72 h
Summary of the method: (§1)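 system = HMLE_shGFP control cell line | quantity = 1000 HMLE_shGFP cells per well | compound dosing = pin-transferred compound | controls = DMSO-only wells as negative control | detection = CellTiter-Glo luminescence for cell viability | buffer or medium = serum-free screening medium for cell seeding | schedule = 24 h cell attachment before dosing, then 72 h compound exposure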

For `O=C(COc1c(Cl)cc(Cl)cc1Cl)N/N=C/c1ccc[nH]1`, the outcome was “inactive”.
With `O=C(COc1ccc(Cl)cc1Cl)N/N=C/c1cnc[nH]1` the outcome was “inactive”.

tested on: HMLE_shGFP viability, CellTiter-Glo luminescence, 72 h; test: as above; settings: not given
Summary of the method: as §1

In order of falling AC50:
1. O=C(N/N=C/c1ccc[nH]1)c1cc2ccccc2o1  378 µM
2. O=C(COc1ccc(Cl)cc1Cl)N/N=C/c1ccc[nH]1  51.4 µM
3. Cc1cc(Cl)ccc1OCC(=O)N/N=C/c1ccc[nH]1  29.9 µM
4. CC(C)(C)c1ccc2c(c1)OC(C(=O)N/N=C/c1ccc[nH]1)CO2 (configuration not stated)  21.1 µM
5. O=C(COc1cc(Cl)ccc1Cl)N/N=C/c1ccc[nH]1  11.4 µM
